This passage reports ID50 and T/C results from ChEMBL document CHEMBL1122113, “Synthesis and antitumor activity of new platinum complexes” (J Med Chem, 1982).

Where “and” joins values, the source holds several entries; their conditions need not be identical. Identical values can stand only once. A value given as a limit tells only on which side of the number the result lay.

The test system of test [1] is L1210. As to the kind of experiment: In vitro inhibition of L1210 leukemia cells growth. The class given is functional, cell-based. The note with it: Mus musculus. In short, it runs like this:
(§1)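 Murine L1210 and PDD-resistant L1210/PDD cells kept in McCoy's 5A with 10% fetal calf serum. Compounds in water or Me2SO, or as suspensions, added to inoculated medium; Me2SO at most 0.2% final. Seeding about 5 × 10^4 cells/mL, then 96 h at 37 °C in 5% CO2. Density measured by electronic cell counter. ID50 (µg/mL) from growth inhibition.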

Test [2] has as its system L1210. The test can be described thus: In vitro inhibition of PDD resistant subline L1210/PDD growth. The format is functional, cell-based. The conditions noted are these: Mus musculus. The essentials:
as §1

Test [3] deals with Mus musculus. The test can be described thus: Activity against L1210 leukemia cells was measured as treated by control on ip administration of 1 mg/kg in mice. The class given is functional, organism-based. Set-up: dose 1 mg/kg. The note with it: at 1 mg/kg.
For test [4], the system named is Mus musculus. As to the kind of experiment: Activity against L1210 leukemia cells was measured as treated by control on ip administration of 10 mg/kg in mice. The class given is functional, organism-based. Set-up: dose 10 mg/kg. The note with it: at 10 mg/kg.
The subject of test [5] is Mus musculus. The test can be described thus: Activity against L1210 leukemia cells was measured as treated by control on ip administration of 5 mg/kg in mice. The note with it: at 5 mg/kg. The class given is functional, organism-based. Set-up: dose 5 mg/kg.
Test [6] has as its system Mus musculus. As to the kind of experiment: Activity against L1210 leukemia cells was measured as treated by control on ip administration of 50 mg/kg in mice;Toxic. On the set-up: dose 50 mg/kg. The note with it: at 50 mg/kg. The format is functional, organism-based.
Test [7] deals with Mus musculus. As to the kind of experiment: Activity against L1210 leukemia cells was measured as treated by control on ip administration of 0.62 mg/kg in mice. The format is functional, organism-based. Set-up: dose 0.62 mg/kg. The conditions noted are these: at 0.62 mg/kg.
The subject of test [8] is Mus musculus. The test can be described thus: Activity against L1210 leukemia cells was measured as treated by control on ip administration of 1.25 mg/kg in mice. The class given is functional, organism-based. On the set-up: dose 1.25 mg/kg. The conditions noted are these: at 1.25 mg/kg.
For test [9], the system named is Mus musculus. The test can be described thus: Activity against L1210 leukemia cells was measured as treated by control on ip administration of 2.5 mg/kg in mice. The note with it: at 2.5 mg/kg. Set-up: dose 2.5 mg/kg. The class given is functional, organism-based.
In test [10] the test system is Mus musculus. The test can be described thus: Activity against L1210 leukemia cells was measured as treated by control on ip administration of 20 mg/kg in mice. The format is functional, organism-based. Set-up: dose 20 mg/kg. The conditions noted are these: at 20 mg/kg.
Test [11] deals with Mus musculus. The test can be described thus: Activity against L1210 leukemia cells was measured as treated by control on ip administration of 40 mg/kg in mice. The note with it: at 40 mg/kg. Set-up: dose 40 mg/kg. The class given is functional, organism-based.

Turning to “1-(4-pyridiniumyl)-2-(1-trichloroplatinum-4-pyridiniumyl)ethane”, the ID50 in test [1] and in test [2] was above 10 µg/mL each time.
As to “1-(trichloro-dihydroxy)platinum-3-pyridiniumammonium”, the figures for the ID50 in [1] and in test [2] were 4.5 µg/mL and above 10 µg/mL, respectively.
Turning to “1-chloroplatinumsulphate-3-pyridiniumammonium”, the results for the ID50 in [1] and in test [2] were 4.6 µg/mL and above 10 µg/mL, respectively.
The like results for “1-methyl-4-trichloroplatinumhexahydropyrazinediium” were, in that order, 9 µg/mL and above 10 µg/mL.
Consider “1-pentachloroplatinum-3-pyridiniumammonium”, for which the ID50 in [1] was 4.4 µg/mL; in [2] it was above 10 µg/mL.
The like results for “1-trichloroplatinum-1,4-diazoniabicyclo[2.2.2]octane” were, in that order, above 10 µg/mL and above 10 µg/mL.
For “1-trichloroplatinum-3-pyridiniumammonium”, the ID50 in test [1] and in test [2] was above 10 µg/mL in each case.
For “1-trichloroplatinum-3-pyridiniumylmethanammonium”, the ID50 in test [1] and in [2] was above 10 µg/mL in each case. For the same substance, the T/C (in general, the result in the treated group divided by that in the control group, in per cent) was 100% in test [3]; 125% in test [4]; 123% and 138% in test [5]; “Toxic” in test [6].
As for “1-trichloroplatinumhexahydro-1-pyridiniumammonium”, the ID50 in [1] is 4.2 µg/mL; in test [2] it was above 10 µg/mL.
The like results for “1-trichloroplatinumhexahydropyrazinediium” were, in that order, above 10 µg/mL and above 10 µg/mL.
Taken in the same sequence, the figures for “2,5-dimethyl-1-trichloroplatinumhexahydropyrazinediium” were 10 µg/mL and above 10 µg/mL.
The like results for “2-(1-ethylhexahydro-2-pyridiniumyl)-1-trichloroplatinumpyridinium” were, in that order, above 10 µg/mL and above 10 µg/mL.
For the substance “3-(1-methyltetrahydro-1H-2-pyrroliumyl)-1-trichloroplatinumpyridinium”, the ID50 in test [1] and in [2] was above 10 µg/mL in each case.
On to “4-trichloroplatinum-4-azoniabicyclo[2.2.2]oct-2-ammonium”, for which the ID50 came to 2 µg/mL in test [1] and 5 µg/mL in test [2].
“N-methyl-1-trichloroplatinum-3-pyridiniumylmethanammonium”: the ID50 in test [1] and in [2] was above 10 µg/mL in each case. In addition, the T/C is 110% in test [7]; 122% in test [8]; 130% in test [4]; 126% in test [9]; 133% in test [10]; 120% in [5].
For the substance “ethyl(1-trichloroplatinum-2-pyridiniumyl)ammonium”, the ID50 in [1] and in [2] was above 10 µg/mL each time.
As for “ethyl(1-trichloroplatinum-2-pyridiniumylmethyl)ammonium”, the ID50 in test [1] and in [2] was above 10 µg/mL throughout. In addition, the T/C in test [4] was found to be 139%; in test [9] it was 119%; in test [10], 140%; in [11], 148%; in test [5], 122%.
